Results: ChEMBL document CHEMBL1135898, “Synthesis and antimycobacterial activity of 6-arylpurines: the requirements for the N-9 substituent in active antimycobacterial purines” (J Med Chem, 2002)
In brackets after ≈: the same amount, converted by molar mass.

How the values were obtained:
Type in all cases: functional
[1] = tested on: Mycobacterium tuberculosis; experiment: Minimum Inhibitory Concentration against drug-resistant strain resistant to Ethambutol
How it was run: (§1)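 MICs by microplate alamar blue assay against M. tuberculosis strains resistant to isoniazid (ATCC 35822), rifampin (ATCC 35838), ethambutol, kanamycin or ciprofloxacin, drug-sensitive strain Erdman, and M. avium (ATCC 25291). MIC = minimum concentration giving 90% growth inhibition.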

[2] = tested on: Mycobacterium tuberculosis; experiment: Minimum Inhibitory Concentration against drug-resistant strain resistant to Ciprofloxacin; how it was run: as §1
[3] = tested on: Mycobacterium tuberculosis; experiment: Minimum Inhibitory Concentration against drug-resistant strain resistant to Rifampin; how it was run: as §1
[4] = tested on: Mycobacterium tuberculosis; experiment: Minimum Inhibitory Concentration against drug-resistant strain resistant to Isoniazid; how it was run: as §1

With `Clc1nc(-c2ccco2)c2ncn(Cc3ccccc3)c2n1` the MIC [1] was < 0.39 µg/mL, the MIC [2] was < 0.39 µg/mL and the MIC [3] was 1.56 µg/mL (≈ 5.02 µM). It also gave an MIC [4] of 3.13 µg/mL (≈ 10.1 µM).
